This passage reports selectivity ratio, MIC and IC50 results from ChEMBL document CHEMBL3877325, “Novel salicylanilides from 4,5-dihalogenated salicylic acids: Synthesis, antimicrobial activity and cytotoxicity” (Bioorg Med Chem, 2017).

Converted amounts (≈) assume the structure as drawn.

Data set [1] can be described thus: Selectivity index, ratio of IC50 for human HepG2 cells to MIC for Mycobacterium tuberculosis H37Rv after 21 days. It counts as toxicity, cell-based. The settings on record: HepG2 cells versus Mycobacterium tuberculosis H37Rv, read-out: Selectivity Index. The essentials:
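HepG2 cells (passages 33-37) seeded at 1 × 10^4 per well and treated next day with 0.1–100 µM in triplicate. After 24 h at 37 °C, 5% CO2, MTS reagent added for 2 h and absorbance read at 490 nm. IC50 taken from viability relative to untreated control, then divided by the 21-day H37Rv MIC.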

In data set [2] the test system is Mycobacterium tuberculosis. Description: Antimycobacterial activity against Mycobacterium tuberculosis H37Rv My 331/88 after 21 days by micromethod. The following applies: H37Rv My 331/88, 504 h. It counts as functional. Put shortly: (§1)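 MIC micromethod in Šula's semisynthetic medium at 37 °C, read after 14 and 21 days. Compounds added as DMSO solutions at 500 down to 0.5 µM (twofold-type series: 500, 250, 125, 62.5, 32, 16, 8, 4, 2, 1, 0.5 µM). Isoniazid standard given in sterile water.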

Data set [3] is described as follows: Cytotoxicity against human HepG2 cells assessed as reduction in cell viability after 24 hrs by MTS assay. It counts as toxicity, cell-based. The essentials:
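HepG2 cells (passages 33-37) are grown in MEM with 10% FBS, L-glutamine and non-essential amino acids. They are seeded at 1 × 10^4 cells/well and treated next day with 0.1-100 µM in triplicate for 24 h at 37 °C, 5% CO2. MTS reagent is added for 2 h and A490 read.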

In data set [4] the test system is Mycobacterium kansasii. Description: Antimycobacterial activity against Mycobacterium kansasii isolate 6509/96 after 7 days by micromethod. It counts as functional. The following applies: isolate 6509/96, 168 h. The essentials:
(§2)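 MIC in Šula's semisynthetic medium at 37 °C, read after 7, 14 and 21 days. Inoculum is strain dilution 10^-4; 235/80 is a collection strain and 6509/96 a clinical isolate. Compounds are added as DMSO solutions at 500, 250, 125, 62.5, 32, 16, 8, 4, 2, 1 and 0.5 µM. INH (in sterile water) and PAS are the reference drugs.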

Data set [5] has as its system Mycobacterium kansasii. The data set is described as follows: Antimycobacterial activity against Mycobacterium kansasii isolate 235/80 after 7 days by micromethod. It counts as functional. The settings on record: isolate 235/80, 168 h. The essentials: as §2
For data set [6], the system named is Mycobacterium avium. The data set is described as follows: Antimycobacterial activity against Mycobacterium avium My 330/80 after 14 days by micromethod. It counts as functional. The following applies: My 330/80, 336 h. Put shortly:
(§3)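 M. avium My 330/80 (collection strain) inoculated at 10^-5 dilution into Šula's semisynthetic medium. Compounds added from DMSO solutions at 500, 250, 125, 62.5, 32, 16, 8, 4, 2, 1 and 0.5 µM. MIC determined by micromethod at 37 °C, read after 14 and 21 days.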

Data set [7] deals with Mycobacterium tuberculosis. Description: Antimycobacterial activity against Mycobacterium tuberculosis H37Rv My 331/88 after 14 days by micromethod. It counts as functional. The following applies: H37Rv My 331/88, 336 h. Put shortly: as §1
Data set [8] deals with Mycobacterium kansasii. The data set is described as follows: Antimycobacterial activity against Mycobacterium kansasii isolate 6509/96 after 14 days by micromethod. The settings on record: isolate 6509/96, 336 h. It counts as functional. Put shortly: as §2
The subject of data set [9] is Mycobacterium kansasii. The data set is described as follows: Antimycobacterial activity against Mycobacterium kansasii isolate 235/80 after 21 days by micromethod. The following applies: isolate 235/80, 504 h. The class given is functional. The essentials: as §2
Data set [10] deals with Mycobacterium kansasii. The data set is described as follows: Antimycobacterial activity against Mycobacterium kansasii isolate 235/80 after 14 days by micromethod. The class given is functional. The following applies: isolate 235/80, 336 h. Put shortly:
as §2

Data set [11] deals with Mycobacterium kansasii. The data set is described as follows: Antimycobacterial activity against Mycobacterium kansasii isolate 6509/96 after 21 days by micromethod. The following applies: isolate 6509/96, 504 h. It counts as functional. The essentials:
as §2

Data set [12] has as its system Mycobacterium avium. The data set is described as follows: Antimycobacterial activity against Mycobacterium avium My 330/80 after 21 days by micromethod. It counts as functional. The following applies: My 330/80, 504 h. The essentials: as §3

As usually defined, the MIC is the least concentration at which growth counts as inhibited. A lower MIC goes with a more susceptible organism. The IC50 is the concentration that inhibits the measured activity by half.

For the compound `O=C(Nc1ccc(Br)cc1)c1ccc(Cl)cc1O`, the selectivity ratio at 504 h in [1] is 0.81. Further, the MIC in data set [2] came out at 4 µM (≈ 1.31 µg/mL); in the data set with Mycobacterium kansasii [4] it was 4 µM (≈ 1.31 µg/mL); with Mycobacterium kansasii [5] it was 4 µM (≈ 1.31 µg/mL); against Mycobacterium avium [6], 16 µM (≈ 5.23 µg/mL); in [7], 4 µM (≈ 1.31 µg/mL); in the data set on Mycobacterium kansasii [8], 8 µM (≈ 2.61 µg/mL). Besides, the MIC against Mycobacterium kansasii [9] amounted to 4 µM (≈ 1.31 µg/mL); in the data set with Mycobacterium kansasii [10], 4 µM (≈ 1.31 µg/mL); against Mycobacterium kansasii [11] it was 8 µM (≈ 2.61 µg/mL); against Mycobacterium avium [12] it was 16 µM (≈ 5.23 µg/mL). For the same compound, in data set [3], the IC50 at 24 h was determined as 3.24 µM.
In the case of `O=C(Nc1ccc(Cl)c(Cl)c1)c1cc(Br)ccc1O`, the selectivity ratio at 504 h in data set [1] was found to be 7.87. Also, the MIC worked out at 4 µM (≈ 1.44 µg/mL) in [2]; 2 µM (≈ 0.722 µg/mL) in the data set with Mycobacterium kansasii [4]; 8 µM (≈ 2.89 µg/mL) against Mycobacterium kansasii [5]; 8 µM (≈ 2.89 µg/mL) in the data set with Mycobacterium avium [6]; 4 µM (≈ 1.44 µg/mL) in data set [7]; 2 µM (≈ 0.722 µg/mL) against Mycobacterium kansasii [8]. For the same compound, the MIC was 8 µM (≈ 2.89 µg/mL) against Mycobacterium kansasii [9], 8 µM (≈ 2.89 µg/mL) against Mycobacterium kansasii [10], 4 µM (≈ 1.44 µg/mL) with Mycobacterium kansasii [11] and 8 µM (≈ 2.89 µg/mL) against Mycobacterium avium [12]. Moreover, in data set [3], the IC50 at 24 h came out at 31.5 µM.
As to `O=C(Nc1ccc(Cl)c(Cl)c1)c1ccc(Cl)cc1O`, in data set [1], the selectivity ratio at 504 h was found to be 0.56. In addition, the MIC in data set [2] came out at 4 µM (≈ 1.27 µg/mL); in the data set on Mycobacterium kansasii [4] it was 4 µM (≈ 1.27 µg/mL); in the data set on Mycobacterium kansasii [5], 4 µM (≈ 1.27 µg/mL); in the data set with Mycobacterium avium [6], 16 µM (≈ 5.07 µg/mL); in [7], 4 µM (≈ 1.27 µg/mL); against Mycobacterium kansasii [8], 4 µM (≈ 1.27 µg/mL). Moreover, the MIC in the data set with Mycobacterium kansasii [9] was 8 µM (≈ 2.53 µg/mL); with Mycobacterium kansasii [10], 8 µM (≈ 2.53 µg/mL); in the data set on Mycobacterium kansasii [11], 8 µM (≈ 2.53 µg/mL); against Mycobacterium avium [12], 16 µM (≈ 5.07 µg/mL). In data set [3], the IC50 at 24 h turned out to be 2.23 µM.
